The source of these data is article PMC10798293 (Journal of Enzyme Inhibition and Medicinal Chemistry, 2024).

As usually defined, the pIC50 is the negative decadic logarithm of the IC50, by convention in mol/L. High values mean a low IC50, low ones a high IC50. Broadly, the pKi is −log10 of the Ki, conventionally taken in molar units. A low value points to a high Ki. As usually defined, the pKd is the negative decadic logarithm of the Kd, by convention in mol/L. Broadly, the Km is the substrate concentration at which the rate is half of its maximum.

pIC50, pKd, pKi: −log10 of the molar value. Entries after “also recorded” stand apart in the source; their conditions may differ.

In test [1] the test system is S. aureus. In words: Growth / time-kill curves. The format is cell-based, Staphylococcus aureus. The conditions noted are these: inhibitor at MIC: 50 μg/mL (-)-gallocatechin gallate, 250 μg/mL rhodiosin.
Test [2] deals with S. aureus. In words: Scanning electron microscopy of bacterial morphology. The format is cell-based, Staphylococcus aureus. The conditions noted are these: MIC and 1/2 MIC, 1.5 h.
For test [3], the system named is S. aureus. In words: S. aureus susceptibility, micro-broth two-fold serial dilution. The format is cell-based, Staphylococcus aureus.
Test [4] concerns S. aureus. In words: Cell membrane integrity, Calcein AM/PI staining. The settings on record: MIC, 37 °C, 3 h. The format is cell-based, Staphylococcus aureus.
Test [5] deals with T1, SaSDH (Staphylococcus aureus shikimate dehydrogenase) (Staphylococcus aureus, UniProt Q5HFG5).
T1 sequence (Q5HFG5 1-268): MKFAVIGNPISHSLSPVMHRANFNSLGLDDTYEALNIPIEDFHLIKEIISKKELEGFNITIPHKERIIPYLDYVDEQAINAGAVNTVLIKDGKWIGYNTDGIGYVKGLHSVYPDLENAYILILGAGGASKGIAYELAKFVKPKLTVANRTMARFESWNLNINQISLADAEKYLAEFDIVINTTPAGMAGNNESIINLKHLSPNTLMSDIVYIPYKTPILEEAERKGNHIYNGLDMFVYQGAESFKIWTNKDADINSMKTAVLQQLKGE
In words: SaSDH enzyme inhibition. The settings on record: for pIC50: 1 mM SHK, 1.54 ng SaSDH, pH 9.0, 37 °C, 30 min; for Mode of inhibition: with respect to SHK. The format is biochemical.

Test [6] deals with T2, SaSDH (Staphylococcus aureus, UniProt Q5HFG5).
T2 sequence (Q5HFG5 1-268): T1 sequence (Q5HFG5 1-268)
The experiment in a line: Isothermal titration calorimetry. The settings on record: ITC, 100 mM Tris-HCl pH 9.0, 25 °C. The format is binding.

The target in test [7] is T2, SaSDH. The experiment in a line: SaSDH enzyme activity and kinetic parameters for substrates. The conditions noted are these: substrate varied, co-substrate at saturation, pH 9.0, 37 °C. The format is biochemical. In a few lines: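 His-tagged SaSDH (pET-28a(+), E. coli BL21(DE3)pLysS, IPTG induction, Ni-NTA purified). Reverse reaction: NADP+-dependent SHK oxidation, 1.54 ng enzyme, 100 mM Tris-HCl pH 9.0, 37 °C, enzyme-started; A340 every minute for 60 min.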

On to `O=C(O[C@@H]1Cc2c(O)cc(O)cc2O[C@H]1c1cc(O)c(O)c(O)c1)c1cc(O)c(O)c(O)c1` [(-)-Gallocatechin gallate], for which the “Effect on S. aureus growth (time-kill curves)” value in the test on S. aureus [1] is on record as “slow bacterial growth”. Further, the “Bacterial morphology by SEM” value with S. aureus [2] was “cell disintegration, cell surface fracturing and wrinkling”. For the same compound, in the test on S. aureus [3], the “Antibacterial activity (in words)” value is “antibacterial activities”. Further, the “Cell membrane integrity (PI-labeled bacteria)” value in the test with S. aureus [4] was “cell membrane destruction”. In test [5] (1 mM NADP), this compound had a pIC50 greater than 4.00. In test [5] (Lineweaver-Burke plots, SHK varied 0.25-4 mM), this compound gave a pKi of 5.61. For the same compound, the Mode of inhibition result in test [5] (Lineweaver-Burke plots) is “uncompetitive inhibition; also recorded: uncompetitive inhibitor”. This compound also gave a pKd at SaSDH [6] of 4.35.

In test [5] (1 mM NADP), `CC=C1[C@H](O[C@@H]2O[C@H](CO)[C@@H](O)[C@H](O)[C@H]2O)OC=C(C(=O)OC)[C@H]1CC(=O)OC[C@H]1O[C@@H](OCCc2ccc(O)cc2)[C@H](O)[C@@H](O)[C@@H]1O` (stereo in doubt) [Specneuzhenide] gave a pIC50 greater than 4.00.

For `O=C(O)C1=C[C@@H](O)[C@@H](O)[C@H](O)C1` [SHK, shikimate], on SaSDH [7], the Km was found to be 46.1 µM and the Vmax came out at 3.362 mM/min/µg.

Turning to `O=C(OC[C@H]1O[C@@H](OC(=O)c2cc(O)c(O)c(O)c2)[C@H](OC(=O)c2cc(O)c(O)c(O)c2)[C@@H](OC(=O)c2cc(O)c(O)c(O)c2)[C@@H]1OC(=O)c1cc(O)c(O)c(O)c1)c1cc(O)c(O)c(O)c1` [Pentagalloylglucose], in the test with S. aureus [3], the “Antibacterial activity (in words)” value is on record as “antibacterial activities”. For the same compound, the pIC50 in test [5] (IC50, 1 mM NADP) was greater than 4.00.

For the compound `NC(=O)c1ccc[n+]([C@@H]2O[C@H](COP(=O)([O-])OP(=O)(O)OC[C@H]3O[C@@H](n4cnc5c(N)ncnc54)[C@H](OP(=O)(O)O)[C@@H]3O)[C@@H](O)[C@H]2O)c1` [NADP^+], on SaSDH [7], the Km was found to be 98.2 µM and the Vmax was determined as 3.785 mM/min/µg.

`C[C@@H]1O[C@@H](OC[C@H]2O[C@@H](Oc3c(-c4ccc(OCCO)c(OCCO)c4)oc4cc(OCCO)cc(O)c4c3=O)[C@H](O)[C@@H](O)[C@@H]2O)[C@H](O)[C@H](O)[C@H]1O` [Troxerutin, reference compound] gave a pIC50 in test [5] (IC50, 1 mM NADP) greater than 4.00.

With Rhodiosin, in the test on S. aureus [1], the “Effect on S. aureus growth (time-kill curves)” value is reported as “completely inhibited S.aureus growth”. In addition, in the test on S. aureus [2], the “Bacterial morphology by SEM” value was “cell disintegration, cell surface fracturing and wrinkling”. The “Antibacterial activity (in words)” value in the test with S. aureus [3] is reported as “antibacterial activities”. In addition, the “Cell membrane integrity (PI-labeled bacteria)” value in the test with S. aureus [4] is given as “cell membrane destruction”. The Mode of inhibition entry in test [5] (Lineweaver-Burke plots) is recorded as “competitive inhibition”; in test [5] (Lineweaver-Burke plots, listed as rhodiosin), “competitive inhibitor”.

In turn, `COc1ccc([C@@H]2CC(=O)c3c(O)cc(O[C@@H]4O[C@H](CO[C@@H]5O[C@@H](C)[C@H](O)[C@@H](O)[C@H]5O)[C@@H](O)[C@H](O)[C@H]4O)cc3O2)cc1O` [Hesperidin] showed a negative-log IC50 (pIC50) in test [5] (1 mM NADP) greater than 4.00.
